Measurements: ChEMBL document CHEMBL3351505, “Ultrasound-assisted synthesis of novel 1,2,3-triazoles coupled diaryl sulfone moieties by the CuAAC reaction, and biological evaluation of them as antioxidant and antimicrobial agents” (Eur J Med Chem, 2014)
Values after ≈ are worked out from the molar mass of the structure shown. Active and inactive are the calls of the source. The rule behind the calls is not given here.

Assays:
Staphylococcus aureus [1] = assay: Antibacterial activity against Staphylococcus aureus ATCC 29213 using 100 uL of test compound after 24 hrs by agar well diffusion method; assay type: functional
Method in brief: (§1)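 Agar well diffusion. Nutrient agar was spread with bacterial suspension at 1×10⁸ CFU/mL, and 10 mm wells were cut. Wells were loaded with compound solution made at 200 mg per 1 mL DMSO. Plates were incubated 24 h at 37 °C and inhibition zones were measured. DMSO served as the negative control.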

Bacillus subtilis [2] = assay: Antibacterial activity against Bacillus subtilis ATCC 6633 using 100 uL of test compound after 24 hrs by agar well diffusion method; assay type: functional; method in brief: as §1
Priestia megaterium [3] = assay: Antibacterial activity against Bacillus megaterium ATCC 9885 using 100 uL of test compound after 24 hrs by agar well diffusion method; assay type: functional; method in brief: as §1
Micrococcus luteus [4] = assay: Antibacterial activity against Sarcina lutea using 100 uL of test compound after 24 hrs by agar well diffusion method; assay type: functional; method in brief: as §1
Klebsiella pneumoniae [5] = assay: Antibacterial activity against Klebsiella pneumoniae ATCC 13883 using 100 uL of test compound after 24 hrs by agar well diffusion method; assay type: functional; method in brief: as §1
Pseudomonas aeruginosa [6] = assay: Antibacterial activity against Pseudomonas aeruginosa ATCC 27953 using 100 uL of test compound after 24 hrs by agar well diffusion method; assay type: functional; method in brief: as §1
Escherichia coli [7] = assay: Antibacterial activity against Escherichia coli ATCC 25922 using 100 uL of test compound after 24 hrs by agar well diffusion method; assay type: functional; method in brief: as §1
Candida albicans [8] = assay: Antifungal activity against Candida albicans NRRL Y-477 using 100 uL of test compound after 48 hrs by agar well diffusion method; assay type: functional
Method in brief: as §1, with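 “Sabouraud dextrose” for “Nutrient”, “yeast or fungal” for “bacterial”, “1×10⁶” for “1×10⁸”, “48” for “24”, “28” for “37”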

Saccharomyces cerevisiae [9] = assay: Antifungal activity against Saccharomyces cerevisiae using 100 uL of test compound after 48 hrs by agar well diffusion method; assay type: functional
Method in brief: as §1, with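 “Sabouraud dextrose” for “Nutrient”, “yeast or fungal” for “bacterial”, “1×10⁶” for “1×10⁸”, “48” for “24”, “28” for “37”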

Aspergillus niger [10] = assay: Antifungal activity against Aspergillus niger using 100 uL of test compound after 48 hrs by agar well diffusion method; assay type: functional
Method in brief: as §1, with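 “Sabouraud dextrose” for “Nutrient”, “yeast or fungal” for “bacterial”, “1×10⁶” for “1×10⁸”, “48” for “24”, “28” for “37”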

Staphylococcus aureus [11] = assay: Antibacterial activity against Staphylococcus aureus ATCC 29213 after 24 hrs by two fold serial dilution method; assay type: functional; settings: ATCC 29213, 24 h
Bacillus subtilis [12] = assay: Antibacterial activity against Bacillus subtilis ATCC 6633 after 24 hrs by two fold serial dilution method; assay type: functional
Priestia megaterium [13] = assay: Antibacterial activity against Bacillus megaterium ATCC 9885 after 24 hrs by two fold serial dilution method; assay type: functional
Micrococcus luteus [14] = assay: Antibacterial activity against Sarcina lutea after 24 hrs by two fold serial dilution method; assay type: functional
Klebsiella pneumoniae [15] = assay: Antibacterial activity against Klebsiella pneumoniae ATCC 13883 after 24 hrs by two fold serial dilution method; assay type: functional
Pseudomonas aeruginosa [16] = assay: Antibacterial activity against Pseudomonas aeruginosa ATCC 27953 after 24 hrs by two fold serial dilution method; assay type: functional
Escherichia coli [17] = assay: Antibacterial activity against Escherichia coli ATCC 25922 after 24 hrs by two fold serial dilution method; assay type: functional
Candida albicans [18] = assay: Antifungal activity against Candida albicans NRRL Y-477 after 48 hrs by two fold serial dilution method; assay type: functional
Method in brief: (§2)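 Two-fold serial broth dilution in a suitable broth, run only on compounds giving inhibition zones of at least 16 mm. Final concentrations were […]. Each 5 mL received 0.1 mL inoculum and was incubated 48 h at 28 °C. MIC was the lowest concentration without growth.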

Saccharomyces cerevisiae [19] = assay: Antifungal activity against Saccharomyces cerevisiae after 48 hrs by two fold serial dilution method; assay type: functional; method in brief: as §2
Aspergillus niger [20] = assay: Antifungal activity against Aspergillus niger after 48 hrs by two fold serial dilution method; assay type: functional; method in brief: as §2
[21] = Antioxidant activity assessed as DPPH free radical scavenging activity by spectrophotometric assay; assay type: physicochemical
Method in brief: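 Sample solutions at several concentrations were added to 0.004% DPPH in methanol and incubated 60 min in the dark. Absorbance was read at 517 nm against a blank. Inhibition % = (A_blank − A_sample)/A_blank × 100, where the control contained all reagents except the test compound.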

SMILES	MIC (Staphylococcus aureus [11])	MIC (Bacillus subtilis [12]; ATCC 6633, 24 h)	MIC (Priestia megaterium [13]; ATCC 9885, 24 h)	MIC (Micrococcus luteus [14])	MIC (Pseudomonas aeruginosa [16])	MIC (Escherichia coli [17]; ATCC 25922, 24 h)	MIC (Saccharomyces cerevisiae [19])	MIC (Aspergillus niger [20])	IC50 [21]	MIC (Klebsiella pneumoniae [15]; ATCC 13883, 24 h)	diameter of the inhibition zone (DIZ) (Staphylococcus aureus [1])	diameter of the inhibition zone (DIZ) (Bacillus subtilis [2])	diameter of the inhibition zone (DIZ) (Priestia megaterium [3])	diameter of the inhibition zone (DIZ) (Micrococcus luteus [4])	diameter of the inhibition zone (DIZ) (Klebsiella pneumoniae [5])	diameter of the inhibition zone (DIZ) (Pseudomonas aeruginosa [6])	diameter of the inhibition zone (DIZ) (Escherichia coli [7])	diameter of the inhibition zone (DIZ) (Candida albicans [8])	diameter of the inhibition zone (DIZ) (Saccharomyces cerevisiae [9])	diameter of the inhibition zone (DIZ) (Aspergillus niger [10])	other results
O=C(Cn1cc(COC(Cc2cn(CC(=O)c3ccc(Br)cc3)nn2)c2ccc(S(=O)(=O)c3ccccc3)cc2)nn1)c1ccc(Br)cc1 (stereo not given)	200 µg/mL (≈ 249 µM)	200 µg/mL (≈ 249 µM)	200 µg/mL (≈ 249 µM)	200 µg/mL (≈ 249 µM)	inactive	200 µg/mL (≈ 249 µM)	200 µg/mL (≈ 249 µM)	200 µg/mL (≈ 249 µM)	150 µg/mL (≈ 186 µM)	–	17 mm	17 mm	20 mm	22 mm	inactive	inactive	17 mm	21 mm	20 mm	20 mm	MIC (Klebsiella pneumoniae [15]): inactive; MIC (Candida albicans [18]; NRRL Y-477, 48 h): 200 µg/mL (≈ 249 µM)
CC(Cc1cn(CC(=O)c2ccc(Br)cc2)nn1)(OCc1cn(CC(=O)c2ccc(Br)cc2)nn1)c1ccc(S(=O)(=O)c2ccccc2)cc1 (stereo not given)	100 µg/mL (≈ 122 µM)	–	100 µg/mL (≈ 122 µM)	100 µg/mL (≈ 122 µM)	100 µg/mL (≈ 122 µM)	100 µg/mL (≈ 122 µM)	inactive	25 µg/mL (≈ 30.5 µM)	Not Active	100 µg/mL (≈ 122 µM)	24 mm	14 mm	23 mm	24 mm	26 mm	26 mm	24 mm	15 mm	14 mm	32 mm	MIC (Bacillus subtilis [12]): inactive; MIC (Candida albicans [18]): inactive
CC(O)(Cc1cn(CC(=O)c2ccc(F)cc2)nn1)c1ccc(S(=O)(=O)c2ccccc2)cc1 (stereo not given)	200 µg/mL (≈ 417 µM)	200 µg/mL (≈ 417 µM)	200 µg/mL (≈ 417 µM)	200 µg/mL (≈ 417 µM)	200 µg/mL (≈ 417 µM)	200 µg/mL (≈ 417 µM)	inactive	50 µg/mL (≈ 104 µM)	425 µg/mL (≈ 886 µM)	200 µg/mL (≈ 417 µM)	17 mm	19 mm	17 mm	21 mm	19 mm	22 mm	19 mm	15 mm	inactive	32 mm	MIC (Candida albicans [18]): inactive

Further lines, with some results ahead:

MIC (Staphylococcus aureus [11])	MIC (Bacillus subtilis [12]; ATCC 6633, 24 h)	MIC (Priestia megaterium [13]; ATCC 9885, 24 h)	MIC (Micrococcus luteus [14])	MIC (Pseudomonas aeruginosa [16])	MIC (Escherichia coli [17]; ATCC 25922, 24 h)	MIC (Saccharomyces cerevisiae [19])	MIC (Aspergillus niger [20])	IC50 [21]	MIC (Klebsiella pneumoniae [15]; ATCC 13883, 24 h)	SMILES	diameter of the inhibition zone (DIZ) (Staphylococcus aureus [1])	diameter of the inhibition zone (DIZ) (Bacillus subtilis [2])	diameter of the inhibition zone (DIZ) (Priestia megaterium [3])	diameter of the inhibition zone (DIZ) (Micrococcus luteus [4])	diameter of the inhibition zone (DIZ) (Klebsiella pneumoniae [5])	diameter of the inhibition zone (DIZ) (Pseudomonas aeruginosa [6])	diameter of the inhibition zone (DIZ) (Escherichia coli [7])	diameter of the inhibition zone (DIZ) (Candida albicans [8])	diameter of the inhibition zone (DIZ) (Saccharomyces cerevisiae [9])	diameter of the inhibition zone (DIZ) (Aspergillus niger [10])	other results
200 µg/mL (≈ 216 µM)	–	–	200 µg/mL (≈ 216 µM)	inactive	–	inactive	100 µg/mL (≈ 108 µM)	600 µg/mL (≈ 647 µM)	–	O=C(Cn1cc(COC(Cc2cn(CC(=O)c3ccc(S(=O)(=O)c4ccccc4)cc3)nn2)c2ccc(S(=O)(=O)c3ccccc3)cc2)nn1)c1ccc(S(=O)(=O)c2ccccc2)cc1 (stereo not given)	17 mm	14 mm	inactive	19 mm	13 mm	14 mm	inactive	14 mm	inactive	20 mm	MIC (Bacillus subtilis [12]): inactive; MIC (Priestia megaterium [13]): inactive; MIC (Klebsiella pneumoniae [15]): inactive; MIC (Escherichia coli [17]): inactive; MIC (Candida albicans [18]): inactive
100 µg/mL (≈ 155 µM)	200 µg/mL (≈ 309 µM)	200 µg/mL (≈ 309 µM)	100 µg/mL (≈ 155 µM)	100 µg/mL (≈ 155 µM)	200 µg/mL (≈ 309 µM)	200 µg/mL (≈ 309 µM)	200 µg/mL (≈ 309 µM)	175 µg/mL (≈ 271 µM)	100 µg/mL (≈ 155 µM)	O=C(Cn1cc(COC(Cc2cn(CC(=O)c3ccccc3)nn2)c2ccc(S(=O)(=O)c3ccccc3)cc2)nn1)c1ccccc1 (stereo not given)	24 mm	17 mm	20 mm	24 mm	15 mm	23 mm	20 mm	23 mm	22 mm	20 mm	MIC (Candida albicans [18]; NRRL Y-477, 48 h): 200 µg/mL (≈ 309 µM)
